Key:
[1] = Stability in human microsomes assessed as unbound intrinsic clearance; assay type: ADME, Microsome
Outline: (§1)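 Unbound intrinsic clearance measured in human and mouse liver microsomes, expressed in L/h/kg. Values are geometric means of at least two separate runs.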

[2] = Stability in mouse microsomes assessed as unbound intrinsic clearance; assay type: ADME, Microsome; outline: as §1
[3] = molecular target: T1, Nuclear receptor ROR-gamma (Homo sapiens, UniProt P51449); test: Inverse agonist activity at RORgamma in human CD4+ T cells assessed as inhibition of IL17A secretion after 72 hrs by ELISA; assay type: cell-based, CD4+ve Th
T1 sequence (P51449 whole entry): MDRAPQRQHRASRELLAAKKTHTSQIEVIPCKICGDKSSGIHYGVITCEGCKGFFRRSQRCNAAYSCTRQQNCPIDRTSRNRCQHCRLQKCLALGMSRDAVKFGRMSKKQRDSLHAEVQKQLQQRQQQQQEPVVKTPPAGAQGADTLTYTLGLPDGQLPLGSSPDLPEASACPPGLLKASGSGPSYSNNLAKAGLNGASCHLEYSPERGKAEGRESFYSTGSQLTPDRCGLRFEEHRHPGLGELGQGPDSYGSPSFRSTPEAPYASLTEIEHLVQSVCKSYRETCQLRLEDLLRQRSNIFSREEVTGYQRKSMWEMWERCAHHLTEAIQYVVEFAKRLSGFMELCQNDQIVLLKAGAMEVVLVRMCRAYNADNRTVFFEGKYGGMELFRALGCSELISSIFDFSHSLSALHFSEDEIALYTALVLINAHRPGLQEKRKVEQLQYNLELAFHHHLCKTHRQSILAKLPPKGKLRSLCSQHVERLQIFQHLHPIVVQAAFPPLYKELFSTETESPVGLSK

[4] = molecular target: T1, Nuclear receptor ROR-gamma; test: Inverse agonist activity at pSG5GAL4-DBD/LBD fused human RORgamma receptor expressed in COS7 cells co-expressing 5 copies of GAL4 response element after 18 hrs by luciferase reporter gene based assay; assay type: cell-based
Mus musculus = test: Immunosuppressive activity in po dosed PLP (139 to 151 residues)-induced experimental autoimmune encephalomyelitis mouse model assessed as incidence of disease administered twice starting from immunization relative to control; assay type: functional
Outline: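 EAE induced in mice by immunization with proteolipid protein peptide PLP139-151; ascending paralysis develops 10–12 days post-immunization. Compound dosed orally b.i.d. starting from immunization. Disease onset/incidence scored relative to control.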

| Structure (SMILES) | CL free [1] | CL free [2] | EC50 [3] | EC50 [4] | Activity (Mus musculus) |
| --- | --- | --- | --- | --- | --- |
| Cc1cc(C(F)(F)F)c2cccc(OCc3c(Cl)ccc(S(=O)(=O)N4CCCCC4)c3Cl)c2n1 | 233 mL/min/kg | 1000 mL/min/kg | – | – | – |
| CNC(=O)[C@@H]1CCCN1S(=O)(=O)c1ccc(Cl)c(COc2cccc3c(-c4ccccc4)cc(C)nc23)c1Cl | – | – | 0.89 µM | 0.32 µM | – |
| Cc1cc(C(F)(F)F)c2cccc(OCc3c(Cl)ccc(S(=O)(=O)N4C[C@@H](C)O[C@@H](C)C4)c3Cl)c2n1 | 317 mL/min/kg | 933 mL/min/kg | – | 0.22 µM | – |
| CNC(=O)[C@@H]1CCCN1S(=O)(=O)c1ccc(Cl)c(COc2cccc3c(-n4ccnc4)cc(C(F)(F)F)nc23)c1Cl | 17 mL/min/kg | 130 mL/min/kg | 3.32 µM | 0.17 µM | – |
| Cc1cc(C(F)(F)F)c2cccc(OCc3c(Cl)ccc(S(=O)(=O)N4CCC[C@H]4C(=O)O)c3Cl)c2n1 | 8.3 mL/min/kg | 13 mL/min/kg | – | 1.39 µM | – |
| CNC(=O)[C@@H]1CCCN1S(=O)(=O)c1ccc(Cl)c(COc2cccc3c(-c4nccn4C)cc(C)nc23)c1Cl | 120 mL/min/kg | 917 mL/min/kg | – | > 10 µM | – |
| CCCCCCCCc1ccc(CCC(N)(CO)CO)cc1 [FINGOLIMOD] | – | – | – | – | 0% |
| CCc1cc(C(F)(F)F)c2cccc(OCc3c(Cl)ccc(S(=O)(=O)N4CCC[C@H]4C(=O)NC)c3Cl)c2n1 | 300 mL/min/kg | 1280 mL/min/kg | 0.21 µM | 0.35 µM | – |
| Cc1cc(C(F)(F)F)c2cccc(OCc3c(Cl)ccc(S(=O)(=O)N4CCC[C@H]4C(N)=O)c3Cl)c2n1 | 167 mL/min/kg | 12600 mL/min/kg | 0.47 µM | 0.44 µM | – |
| CNC(=O)[C@@H]1CCCN1S(=O)(=O)c1ccc(Cl)c(COc2cccc3c(C(F)(F)F)cc(C(C)C)nc23)c1Cl | 500 mL/min/kg | 1630 mL/min/kg | 0.77 µM | 0.17 µM | – |
| CNC(=O)[C@@H]1CCCN1S(=O)(=O)c1ccc(Cl)c(COc2cccc3c(-c4ccncc4)cc(C)nc23)c1Cl | 217 mL/min/kg | 550 mL/min/kg | – | – | – |
| Cc1cc(C(F)(F)F)c2cccc(OCc3c(Cl)ccc(S(=O)(=O)N4CC[C@@H](N(C)C)C4)c3Cl)c2n1 | 167 mL/min/kg | 867 mL/min/kg | – | 0.91 µM | – |
| CNC(=O)[C@@H]1CCCN1S(=O)(=O)c1cccc(COc2cccc3c(C(F)(F)F)cc(C)nc23)c1 | 50 mL/min/kg | 767 mL/min/kg | – | > 10 µM | – |
| CNC(=O)[C@@H]1CCCN1S(=O)(=O)c1ccc(Cl)c(COc2cccc3c(-c4ccncc4)cc(C(C)C)nc23)c1Cl | 333 mL/min/kg | 633 mL/min/kg | 1.83 µM | 0.22 µM | – |
| CNC(=O)[C@@H]1CCCN1S(=O)(=O)c1ccc(Cl)c(COc2cccc3c(-n4ccnc4)cc(C(C)C)nc23)c1Cl | 33 mL/min/kg | 130 mL/min/kg | – | 0.52 µM | – |
| CNC(=O)[C@@H]1CCCN1S(=O)(=O)c1ccc(Cl)c(COc2cccc3c(-n4ccnc4)cc(C)nc23)c1Cl | 33 mL/min/kg | 267 mL/min/kg | 3 µM | 1.36 µM | – |
| COC[C@@H]1CCCN1S(=O)(=O)c1ccc(Cl)c(COc2cccc3c(C(F)(F)F)cc(C)nc23)c1Cl | 450 mL/min/kg | 1620 mL/min/kg | 0.16 µM | 0.16 µM | – |
| Cc1cc(C(F)(F)F)c2cccc(OCc3c(Cl)ccc(S(=O)(=O)N4CCC[C@H]4CO)c3Cl)c2n1 | 250 mL/min/kg | 1630 mL/min/kg | 0.83 µM | 0.96 µM | – |
| CNC(=O)[C@@H]1CCCN1S(=O)(=O)c1ccc(Cl)c(COc2cccc3c(-c4ccccn4)cc(C)nc23)c1Cl | 183 mL/min/kg | 733 mL/min/kg | – | – | – |
| CNC(=O)[C@@H]1CCCN1S(=O)(=O)c1ccc(Cl)c(COc2cccc3c(C(F)(F)F)cc(C)nc23)c1Cl | 250 mL/min/kg | 1380 mL/min/kg | – | – | – |
| CNC(=O)[C@@H]1CCCN1S(=O)(=O)c1ccc(Cl)c(COc2cccc3c(OCc4ccccc4)cc(C)nc23)c1Cl | 467 mL/min/kg | 1820 mL/min/kg | – | 0.88 µM | – |
| Cc1cc(C(F)(F)F)c2cccc(OCc3c(Cl)ccc(S(=O)(=O)N4CCC(C#N)CC4)c3Cl)c2n1 | 433 mL/min/kg | 1720 mL/min/kg | – | 0.76 µM | – |
| CNC(=O)[C@@H]1CCCN1S(=O)(=O)c1ccc(Cl)c(COc2cccc3c(-c4cncn4C)cc(C)nc23)c1Cl | 33 mL/min/kg | 120 mL/min/kg | 1.39 µM | 1.51 µM | – |
| CNC(=O)[C@@H]1CCCN1S(=O)(=O)c1ccc(Cl)c(COc2cccc3c(OCc4ccccc4)cc(C(C)C)nc23)c1Cl | 667 mL/min/kg | 1220 mL/min/kg | – | – | – |
| Cc1cc(C(F)(F)F)c2cccc(OCc3c(Cl)ccc(S(=O)(=O)N4CCC(CCO)CC4)c3Cl)c2n1 | 367 mL/min/kg | 1080 mL/min/kg | – | 0.39 µM | – |
| Cc1cc(C(F)(F)F)c2cccc(OCc3c(Cl)ccc(S(=O)(=O)N4CCCC4)c3Cl)c2n1 | 233 mL/min/kg | 967 mL/min/kg | – | – | – |
| CNC(=O)[C@@H]1CCCN1S(=O)(=O)c1ccc(Cl)c(COc2cccc3c(-c4cccnc4)cc(C)nc23)c1Cl | 233 mL/min/kg | 700 mL/min/kg | 1.01 µM | 0.1 µM | – |
| CCN(c1ccc(C(O)(C(F)(F)F)C(F)(F)F)cc1)S(=O)(=O)c1ccccc1 | – | – | 0.93 µM | 1.08 µM | – |

Source: ChEMBL document CHEMBL4665652, “Discovery of novel quinoline sulphonamide derivatives as potent, selective and orally active RORγ inverse agonists” (Bioorg Med Chem Lett, 2019)
